# Assay outcomes: PubChem, several laboratories
# A selection: hits, their analogues and other compounds. The true share with any hit is near 3.7%.
# NPY-Y1 PAM-ag: potentiates or activates human NPY-Y1 receptor. 220,000 tested, 0.37% active. activation, % at 3.6 µM. NPY-Y1 expressing cells, potentiator/agonist activation; in the data active = activation above about 33%, passing the limit was not always enough;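 also: cells stimulated with NPY at EC10 then isoproterenol at EC100; 0% = low agonist plus stimulus and 100% = saturating agonist plus stimulus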
# KCC2 mod: modulators of human KCC2 chloride dependent transport. 190,000 tested, 2.2% active. B-score of Tl+ flux slope (higher = more flux/activation; lower = inhibition) at 10 µM. KCC2 cells, thallium flux FluoZin-2 fluorescence. Q9H2X9;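 active = thallium flux slope and its plate-corrected score both differing from the plate sample mean at a set confidence after two filtering rounds, in either direction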;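 also: slope of fluorescence scaled to starting intensity during 10 to 20 s after thallium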
# NPY Y1 blocker: blocks the human neuropeptide Y Y1 receptor. inhibition, % at 3.6 µM. HEK293-CNG Y1 cells, membrane potential fluorescence; NPY at EC95, then isoproterenol. P25929. 200,000 tested, 1% active;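 active = inhibition above the campaign mean inhibition of all tested compounds plus 3 SD, cut at about 20% in these data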;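 also: 0% = DMSO wells given NPY plus isoproterenol and 100% = isoproterenol alone without NPY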
#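 Material: HEK293 Y1/CNG channel cell line | Also added: NPY (25 nM), isoproterenol (1 µM), Ro 20-1724 (25 µM) | Compound: One concentration, 3.6 µM, in 0.4% DMSO | Schedule: 3 h dye uptake, 1 h room-temperature compound, 45 min post-isoproterenol | Signal: Membrane-potential fluorescent dye readout | Read-out: % inhibition of NPY effect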
# NPY Y2 blocker: antagonists of human neuropeptide Y receptor Y2 | P49146 | inhibition, % at 2.7 µM | NPY-Y2 expressing cells, antagonist mode | 140,000 tested, 0.99% active | AID 793; in the data active = inhibition above about 17%;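 also: 0% = vehicle with agonist challenge and 100% = reference antagonist with challenge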
# NPY-Y2 PAM-ag: potentiates or activates human NPY-Y2 receptor. activation, % at 3.6 µM. 220,000 tested, 0.45% active. cells expressing NPY-Y2, potentiator/agonist read-out. P49146. AID 1359; in the data active = activation above about 27%;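 also: cells stimulated with NPY near EC25 plus isoproterenol at EC100; 0% = vehicle plus submaximal agonist and 100% = vehicle plus saturating agonist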
# Furin inh: human furin inhibition; P09958; purified furin, fluorogenic substrate cleavage; inhibition, % at 20 µM or 30 µM; 220,000 tested, 0.061% active; AID 463115; in the data active = inhibition above about 25%
# Starred values were filed as active, the others as inactive; . = no result given.
SMILES,NPY-Y1 PAM-ag,KCC2 mod,NPY Y1 blocker,NPY Y2 blocker,NPY-Y2 PAM-ag,Furin inh
CCN(CC)c1ccc(NC(=O)c2ccccc2OCC(=O)OC)cc1,-8,0.6,-7,.,3,-7
CCCCCc1nnc(NC(=O)C2CCCO2)s1 (configuration not stated),2,-0.015,4,1,14,34*
Cc1sc2c(c1C)c(=O)n(-c1ccc(F)cc1)c(=O)n2CC(=O)NCc1ccco1,-2,.,-3,2,-4,-13
CCOc1ccc(NC(=S)NC(=O)/C=C/c2ccc(C)cc2)c([N+](=O)[O-])c1,19,-0.24,7,1,-7,-12
O=S(=O)(NC1c2cccc3cccc(c23)C1Sc1ncccn1)c1ccccc1 (configuration not stated),2,0.059,3,2,5,-11
O=C(CN1CCN(Cc2ccc(Cl)cc2)CC1)N/N=C/c1cccs1,-10,-0.055,.,.,6,-18
CCc1ccc(/C=C/C(=O)c2cc(Br)ccc(=O)c2O)cc1,-1,8*,0,5,-7,1
N#C/C(=C(/O)c1ccc(Cl)c([N+](=O)[O-])c1)c1nc2ccccc2[nH]1,11,-0.1,.,.,17,-33
COc1ccccc1CNC(=O)c1ccc(N2CCOCC2)c([N+](=O)[O-])c1,-6,-1.3,9,.,-14,-9
O=C(/C=C/c1ccco1)Nc1scc(-c2ccccc2)c1C(=O)O,8,.,.,.,-9,-4
Cc1ccc(F)c(NC(=O)/C(C#N)=C(\O)c2ccc(C(C)(C)C)cc2)c1,27,-5.6*,-3,.,22,-18
Cc1cc(Nc2cccc(F)c2)nc(-c2ccccc2O)n1,40*,.,-9,-5,42*,-19
CCC(=O)N(CCC(c1ccccc1)c1ccco1)Cc1cccs1 (configuration not stated),-12,-1.5,27*,22*,-5,-8
CC(C)(C)NCC(O)CON=C1c2ccccc2-c2ccccc21 (configuration not stated),104*,0.3,-5,.,100*,-13
N#Cc1nc(Cc2cccc3ccccc23)oc1N1CCC(C(N)=O)CC1,-15,-7.4*,-7,1,-22,-20
O=C(NC1CCCCC1)C(c1ccccc1)N(Cc1ccco1)C(=O)Cn1cnc2ccccc21 (configuration not stated),-130,.,78*,55*,-97,-12
COc1ccc(CCNCC(O)Cn2c3ccccc3c3ccccc32)cc1OC (configuration not stated),22,0.82,6,.,17,-25
CC(C)(C)NC(=O)C(c1cccs1)N(CC1CCCO1)C(=O)Cn1nnc(-c2cccs2)n1 (configuration not stated),-10,0.17,-5,3,-26,-20
Cc1nc2sccn2c(=O)c1CCN1CCC(=C(c2ccccc2)c2ccc(F)cc2)CC1,-92,-0.51,40*,44*,-8,-19
O=C(CCCn1c(=S)[nH]c2ccc(Br)cc2c1=O)NCC1CCCO1 (configuration not stated),-14,.,-2,7,-7,-2
COc1ccc(CCN(Cc2cc3ccc(C)cc3n3nnnc23)C(C)=O)cc1OC,-10,-0.04,6,.,1,-14
COC(=O)c1ccc(NC(=O)CNc2ccccc2)cc1,3,-0.063,0,.,15,-16
CC1(C)Cc2c(sc3c2C2=NCCN2C=N3)CO1,-13,7*,4,-1,5,-21
COc1ccc([C@H](C)NC[C@H](O)c2ccc(O)c(NC=O)c2)cc1,59*,-1.4,-9,.,79*,-36
N#Cc1c(-c2ccccc2)nc(SCC(=O)Nc2ccccc2F)[nH]c1=O,-18,-1.3,4,8,-7,-16
SMILES,NPY-Y1 PAM-ag,KCC2 mod,NPY Y1 blocker,NPY Y2 blocker,NPY-Y2 PAM-ag,Furin inh
O=C(Nc1nnc(-c2ccccc2)o1)Nc1ccc(F)cc1F,2,3.7,4,.,3,-20
CC1(C)CC(=O)C(=C2SCCCS2)C(=O)C1,12,0.88,-4,1,12,-26
CCC(=O)Nc1c2c(nn1-c1ccc(F)cc1)CS(=O)C2 (configuration not stated),9,0.92,2,2,-7,-23
COc1ccc(C2=CSC3=NNC4(CCCCC4)NN23)cc1,7,-0.43,-2,.,1,-22
Cc1ccc(NC(=O)c2cc(Cl)nc3ccccc23)cc1,-66,0.3,31*,21*,-62,-27
Cc1cc(C(=O)CCl)c(C)n1CCc1ccc(Cl)cc1,63*,-1.3,-4,.,91*,-24
O=C(O)c1cccc(CSc2nc(-c3ccc(Cl)cc3)cc(C(F)(F)F)n2)c1,3,.,-2,6,-3,-20
O=C(c1ccc([N+](=O)[O-])cc1)N1CCSC1c1cccc(Cl)c1 (configuration not stated),-7,-1.3,-2,.,2,-18
